This data set deals with MS2 coat protein. Nature of the data set: apparent Kd, MS2 coat protein; higher = weaker binding; RNA-MaP array; FMN 200 µM where present. In short, it runs like this: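 The apparent Kd is reported as the median of filtered per-cluster binding-curve fits. To get these curves, designs transcribed by stalled E. coli RNA polymerase on Illumina sequencing-chip clusters were titrated with SNAP-549-labelled MS2 coat protein from 0.7 or 1.5 nM, doubling to 3 µM. Titrations were run without and then with constant ligand in 100 mM Tris-HCl pH 7.5, 80 mM KCl, 4 mM MgCl2, BSA, DTT, yeast tRNA and Tween-20, and green signal was normalised to red-channel RNA signal and control-cluster median Fmax.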

The mark [1] stands for this setting: designed as: OFF switch for flavin mononucleotide, no ligand.
Setting [2] is: ligand present: flavin mononucleotide, designed as: OFF switch for flavin mononucleotide.
The mark [3] stands for this setting: designed as: ON switch for flavin mononucleotide, no ligand.
Where [4] appears, read: ligand present: flavin mononucleotide, designed as: ON switch for flavin mononucleotide.

For the sequence “AAUAACAGAGGAUAUACUGUUUUAUGUGUUUGUUGUUUUGAACAUGAGGAUCACCCAUGUAGAAGGCUGAGUAA”, the apparent Kd (as a rule, the concentration giving half-maximal binding under the conditions of the assay) under setting [1] came out at 29.1 nM and the “apparent Kd” value under setting [2] is 25.9 nM.
With “GUGCACAUUCGAGGAUAUCGGAGAGAGAUCCUUCGAGAAGGCGAUUCAUGCUGUAUUAUCCUGGACAUGAGGAUCACCCAUGUG”, the “apparent Kd” value was 199 nM under setting [3] and 127 nM under setting [4].
With “UAUAUAUAGGCAGGAUAUACAUGAAUAUAUAAUAUAUUAUAUAAUAUAACAUGAGGAUCACCCAUGUAGAAGGGCCAUAAUAUA”, the “apparent Kd” value reads like this: under setting [1], 67 nM; under setting [2], 106 nM.
For the sequence “GGUACCUUUACAGGAUAUGCUAGGGUUUCCUUAGCAGAAGGGUGAUACAUGAGGAUCACCCAUGUGGUGCCAGGGCGUGAGCCC”, the “apparent Kd” value under setting [3] is 117 nM and the “apparent Kd” value under setting [4] came to 341 nM.
Take “GAUAGUCCUGAGAAGGACAUGAGGAUCACCCAUGUGAUUAUACCAGUGCAAUGAAAGCACUGGAUGUAGGAUAUCAGGACUAUC”: the “apparent Kd” value was 15.3 nM under setting [1] and 96.1 nM under setting [2].
On the same counts, the results for “ACUAUACGAGGAUAUACUGUCAGUACUCAGAGAUUAAUGUGACAUGAGGAUCACCCAUGUAGAAGGCGUUUACU” are 31.9 nM and 35.3 nM.
Turning to “GCCAUCGCAUGAGGAUAUGGCACCGUUUCGGUGCCAGAAGGCAUGUCUUAAGACAUGAGGAUCACCCAUGUAGUUAAGAUGGCA”, the “apparent Kd” value under setting [3] worked out at 860 nM and the “apparent Kd” value under setting [4] worked out at 56.9 nM.
Turning to “ACCAUUUACUAAUCUUCUAUACAUGAGGAUCACCCAUGUUUUGAGGAUAUCAGCGUGAAACACGCUGAGAAGGCAAAACAUUCG”, the “apparent Kd” value turned out to be 72 nM under setting [1] and 393 nM under setting [2].
Take “CUCUUGUCAGGAUAUACGUACGCUUCGGCGGCGAGGAUCAUGUAGAAGGGACAUGAGGAUCACCCAUGUUAGAC”: the “apparent Kd” value runs as follows: under setting [1], 41.6 nM; under setting [2], 44 nM.
As to “AAAAAACAUGAGGAUCACCCAUGUAAAAAAAUCGCAGGAUAUAAGGUCGCGAAAGCGACCUUAGAAGGGCGAUCCU”, the “apparent Kd” value runs as follows: under setting [3], 267 nM; under setting [4], 78.1 nM.
On to “AUUAAUAAGUAGAAGGACGGAGAGUAUGAAGUCGUAGGAUAUACAUAAGACAUGAGGAUCACCCAUGUAUGUAUUUUGGGUAUG”, for which the “apparent Kd” value under setting [1] stood at 12.9 nM and the “apparent Kd” value under setting [2] came out at 12.9 nM.
Turning to “CAGCUACCCAGUAUGGGUAUUUUUACAGAAGGCCAGGCACAUGAGGAUCACCCAUGUCAAGUUAUGGAGGAUAUGUUAGUGUAU”, the “apparent Kd” value runs as follows: under setting [3], 8.25 nM; under setting [4], 4.76 nM.
As for “GGUUGUCAUAGUCAUCCUUAACGAACAUGAGGAUCACCCAUGUAGGAUAUGCUACUCAAAGAGUAGCAGAAGGGCGUGUGUCUU”, the “apparent Kd” value under setting [1] was determined as 56.6 nM and the “apparent Kd” value under setting [2] worked out at 62.9 nM.
“UCUCGACAUGAGGAUCACCCAUGUCAGGAUAUUGUGUUUUGGGUUUUUUACCUUUUGGCAAGAAGGGAUGUGUG”: the “apparent Kd” value under setting [1] turned out to be 23 nM and the “apparent Kd” value under setting [2] turned out to be 22.1 nM.
Take “GGAGAACAUGAGGAUCACCCAUGUGGAUGGGCGCUAGGAUAUGCGAGAGGGUGGAGAGAAGCAGAAGGAGUGGAUA”: the “apparent Kd” value was found to be 62.2 nM under setting [3] and 54.5 nM under setting [4].
On to “AAUAAACUCACAGGAUAUAGCAUCGUCGGUAUGAACUUAAAGACGACGAUGCUAGAAGGGUGACCACAUGAGGAUCACCCAUGU”, for which the “apparent Kd” value came out at 903 nM under setting [3] and 114 nM under setting [4].
On to “GGUACUCAAAGAGUACCACUACGAACAUGAGGAUCACCCAUGUAGGAUAUGCUACUCAAAGAGUAGCAGAAGGACAUGUGCCUA”, for which the “apparent Kd” value under setting [1] was determined as 17.9 nM and the “apparent Kd” value under setting [2] is 123 nM.
With “AGUGAGCAGACAGGAUAUCCACUCAGGUCUGAGUCAACGACAUGAGGAUCACCCAUGUCCUAAAAGGAGAAGGGUCAUGGUCGU”, the “apparent Kd” value is, setting by setting: under setting [3], 198 nM; under setting [4], 107 nM.
With “CGUGGCCGAGGAUAUACGGACGUGUCGCCGGGUGUCGUGGGACAUGAGGAUCACCCAUGUAGAAGGUGGUUGUC”, the “apparent Kd” value was found to be 53.5 nM under setting [1] and 39 nM under setting [2].
On to “AUCAGCUCGUCAGGAUAUACGUCACUGCGUCAGCAGUGUGGUAAGAUCACAUGAGGAUCACCCAUGUAGAAGGUACGAGCUGAU”, for which the “apparent Kd” value under setting [1] came out at 8.6 nM and the “apparent Kd” value under setting [2] amounted to 13.8 nM.
On the same counts, the results for “ACGAUGUCAGGAUAUCGAUCACGGGUCUGAAGACACGUGUUUGAGAAGGGACAUGAGGAUCACCCAUGUGUCUA” are 43.6 nM and 223 nM.
With “GUUGGCUGAGGAUAUGCUUGCGUGCUUUUGUGUCGCGGGUGACAUGAGGAUCACCCAUGUAGAAGGUGGUCGGC”, the “apparent Kd” value is 818 nM under setting [1] and 673 nM under setting [2].
On to “GUGGAUAGACGCCCACGUGAGACAUGAGGAUCACCCAUGUACAGAAGGUGGAGCGUUAAUGGUGCCAAGGAUAUGUACAUAAGG”, for which the “apparent Kd” value under setting [2] is 5.11 nM.
